We go through 28 compounds from ChEMBL document CHEMBL1141125, “Heteroaryl-substituted naphthalenes and structurally modified derivatives: selective inhibitors of CYP11B2 for the treatment of congestive heart failure and myocardial fibrosis” (J Med Chem, 2005).

Structures are written as SMILES. Values after ≈ are worked out from the molar mass of the structure shown.

One data set is filed under the species Homo sapiens. The data set is described as follows: Ratio between inhibitory concentration of cytochrome P450 11B1 to cytochrome P450 11B2. Summed up:
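Confluent V79 MZh hamster lung fibroblasts expressing human CYP11B1 or CYP11B2, in DMEM. Preincubated 60 min at 37 °C with inhibitor at three or more concentrations. [4-14C]11-deoxycorticosterone substrate, 100 nM. Incubation 120 min for CYP11B1 and 40 min for CYP11B2; controls without inhibitor. Ethyl acetate extraction, then HPTLC with phosphoimager quantification, giving IC50.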

The target of data set [1] is T1, Cytochrome P450 11B1, mitochondrial (Homo sapiens, UniProt P15538).
T1 sequence (P15538 whole entry): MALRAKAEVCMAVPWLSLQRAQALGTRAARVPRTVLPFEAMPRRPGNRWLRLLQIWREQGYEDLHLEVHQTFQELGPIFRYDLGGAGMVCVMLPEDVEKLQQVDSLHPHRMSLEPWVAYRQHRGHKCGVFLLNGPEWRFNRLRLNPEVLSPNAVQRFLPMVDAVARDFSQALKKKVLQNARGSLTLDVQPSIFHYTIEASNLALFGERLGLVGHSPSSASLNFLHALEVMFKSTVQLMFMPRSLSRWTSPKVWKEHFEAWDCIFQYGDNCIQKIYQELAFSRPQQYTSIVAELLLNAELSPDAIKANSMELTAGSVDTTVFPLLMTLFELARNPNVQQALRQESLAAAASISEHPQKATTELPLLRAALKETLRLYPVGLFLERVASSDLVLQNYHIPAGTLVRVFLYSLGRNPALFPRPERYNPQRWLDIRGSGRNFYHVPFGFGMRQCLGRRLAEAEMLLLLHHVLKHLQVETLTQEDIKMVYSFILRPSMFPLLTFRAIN
The data set is described as follows: Inhibitory concentration against human cytochrome P450 11B1 expressed in V79 MZh hamster lung fibroblasts, incubated with [14C]deoxycorticosterone.

Data set [2] in a line: Solubility calculated with ACD/I-lab at pH 7.4. Particulars: read-out: S; call rule not given here.
Another data set addresses T2, Aromatase (Homo sapiens, UniProt P11511).
T2 sequence (P11511 whole entry): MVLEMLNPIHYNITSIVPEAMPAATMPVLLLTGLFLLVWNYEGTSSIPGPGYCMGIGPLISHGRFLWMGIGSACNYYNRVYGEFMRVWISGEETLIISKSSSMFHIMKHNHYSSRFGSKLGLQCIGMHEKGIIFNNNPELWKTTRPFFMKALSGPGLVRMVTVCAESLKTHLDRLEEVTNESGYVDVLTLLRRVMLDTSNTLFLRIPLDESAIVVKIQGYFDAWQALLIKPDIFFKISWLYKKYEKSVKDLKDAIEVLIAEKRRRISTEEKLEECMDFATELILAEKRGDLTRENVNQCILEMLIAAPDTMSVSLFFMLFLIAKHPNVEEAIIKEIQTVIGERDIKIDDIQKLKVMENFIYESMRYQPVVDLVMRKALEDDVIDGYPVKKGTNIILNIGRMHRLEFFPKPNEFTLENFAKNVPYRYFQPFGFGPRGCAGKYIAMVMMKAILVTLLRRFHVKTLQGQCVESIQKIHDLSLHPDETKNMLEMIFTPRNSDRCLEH

Data set [3] addresses T3, Cytochrome P450 11B2, mitochondrial (Homo sapiens, UniProt P19099).
T3 sequence (P19099 whole entry): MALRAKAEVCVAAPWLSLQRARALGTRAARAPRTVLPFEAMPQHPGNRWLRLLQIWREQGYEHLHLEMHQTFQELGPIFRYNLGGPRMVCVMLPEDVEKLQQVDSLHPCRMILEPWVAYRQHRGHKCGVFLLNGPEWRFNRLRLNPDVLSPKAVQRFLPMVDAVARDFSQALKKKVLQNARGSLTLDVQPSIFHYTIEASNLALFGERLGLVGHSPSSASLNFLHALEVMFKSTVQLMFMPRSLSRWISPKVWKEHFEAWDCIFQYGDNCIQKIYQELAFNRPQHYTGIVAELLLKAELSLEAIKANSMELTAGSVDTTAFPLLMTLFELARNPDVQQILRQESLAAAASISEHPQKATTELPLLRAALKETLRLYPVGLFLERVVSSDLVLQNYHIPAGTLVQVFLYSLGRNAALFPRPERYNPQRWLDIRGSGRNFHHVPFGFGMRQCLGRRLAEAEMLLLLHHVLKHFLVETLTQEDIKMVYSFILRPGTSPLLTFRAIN
The data set is described as follows: Percent inhibition against human cytochrome P450 11B2 expressed in fission yeast, incubated with [14C]deoxycorticosterone. Set-up: concentration or dose not given beside the values.

The target in data set [4] is T3, Cytochrome P450 11B2, mitochondrial. The data set is described as follows: Inhibitory concentration against human cytochrome P450 11B2 expressed in V79 MZh hamster lung fibroblasts, incubated with [14C]deoxycorticosterone.
The next data set addresses T4, CYP11B1 (Homo sapiens, UniProt P15538).
T4 sequence (P15538 whole entry): T1 sequence (P15538 whole entry)
The data set is described as follows: Inhibitory concentration against human cytochrome P450 11B1 expressed in V79 MZh hamster lung fibroblasts, incubated with [14C]deoxycorticosterone. Particulars: human, V79 MZh hamster lung fibroblasts expressing human CYP11B1, probe [14C]deoxycorticosterone.

For data set [5], the target named is T5, Steroid 17-alpha-hydroxylase/17,20 lyase (Homo sapiens, UniProt P05093).
T5 sequence (P05093 whole entry): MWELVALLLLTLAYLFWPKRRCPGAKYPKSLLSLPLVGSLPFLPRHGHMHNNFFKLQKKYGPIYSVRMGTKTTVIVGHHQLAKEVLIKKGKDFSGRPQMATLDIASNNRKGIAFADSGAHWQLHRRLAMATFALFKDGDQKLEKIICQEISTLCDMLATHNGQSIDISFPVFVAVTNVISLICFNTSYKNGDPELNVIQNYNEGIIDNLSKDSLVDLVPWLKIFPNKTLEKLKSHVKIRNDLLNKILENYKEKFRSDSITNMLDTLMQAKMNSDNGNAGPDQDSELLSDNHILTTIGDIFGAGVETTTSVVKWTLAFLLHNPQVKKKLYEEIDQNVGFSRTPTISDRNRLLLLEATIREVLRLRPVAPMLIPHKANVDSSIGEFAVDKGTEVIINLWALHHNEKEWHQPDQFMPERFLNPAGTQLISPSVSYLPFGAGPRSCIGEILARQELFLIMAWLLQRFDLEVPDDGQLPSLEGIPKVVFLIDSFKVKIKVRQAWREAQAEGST
The data set is described as follows: Percent inhibition against recombinant human cytochrome P450 17A1 using progesterone. Set-up: concentration or dose not given beside the values.

A further data set addresses Cytochrome P450 3A4 (Homo sapiens, UniProt P08684). The data set is described as follows: Inhibition percent against human hepatic cytochrome P450 3A4 enzyme at 50 uM concentration; no inhibition. The data set is classed as ADME.
The next data set deals with Cytochrome P450 2D6 (Homo sapiens, UniProt P10635). As to the kind of experiment: Inhibition percent against human hepatic cytochrome P450 2D6 enzyme at 20 nM concentration; no inhibition.
The target in data set [6] is T3, Cytochrome P450 11B2, mitochondrial. As to the kind of experiment: Inhibitory concentration against human cytochrome P450 11B2 expressing in V79 MZh cells using [14C]deoxycorticosterone as substrate measured by screening assay. The data set is classed as cell-based.

Cytochrome P450 2D6, sequence (P10635 whole entry): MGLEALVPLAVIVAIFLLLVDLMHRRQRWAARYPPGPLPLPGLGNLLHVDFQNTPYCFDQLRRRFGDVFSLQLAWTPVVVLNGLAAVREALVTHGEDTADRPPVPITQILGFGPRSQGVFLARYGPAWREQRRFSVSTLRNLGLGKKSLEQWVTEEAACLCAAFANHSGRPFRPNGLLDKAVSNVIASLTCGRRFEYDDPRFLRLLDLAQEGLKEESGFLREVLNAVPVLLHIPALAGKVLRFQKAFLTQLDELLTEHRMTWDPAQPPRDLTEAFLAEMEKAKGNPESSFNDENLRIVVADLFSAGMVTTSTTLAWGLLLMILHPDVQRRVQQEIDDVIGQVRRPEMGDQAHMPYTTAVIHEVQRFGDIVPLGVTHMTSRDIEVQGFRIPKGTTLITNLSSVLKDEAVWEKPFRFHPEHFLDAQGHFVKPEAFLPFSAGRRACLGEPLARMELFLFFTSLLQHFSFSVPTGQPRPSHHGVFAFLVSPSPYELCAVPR
Cytochrome P450 3A4, sequence (P08684 whole entry): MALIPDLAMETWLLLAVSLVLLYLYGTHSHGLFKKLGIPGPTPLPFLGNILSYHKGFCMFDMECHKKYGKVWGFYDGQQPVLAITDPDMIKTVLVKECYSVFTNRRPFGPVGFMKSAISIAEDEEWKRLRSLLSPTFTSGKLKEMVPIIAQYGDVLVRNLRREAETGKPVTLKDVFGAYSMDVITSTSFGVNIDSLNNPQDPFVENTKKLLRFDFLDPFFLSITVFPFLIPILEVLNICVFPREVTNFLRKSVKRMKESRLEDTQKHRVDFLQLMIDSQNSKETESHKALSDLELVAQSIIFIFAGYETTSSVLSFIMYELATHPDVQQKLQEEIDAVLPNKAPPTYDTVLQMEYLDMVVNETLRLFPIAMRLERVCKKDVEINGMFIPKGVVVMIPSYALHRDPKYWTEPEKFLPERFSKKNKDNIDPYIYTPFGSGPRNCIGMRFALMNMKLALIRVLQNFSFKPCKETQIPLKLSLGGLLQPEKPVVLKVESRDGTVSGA

As usually defined, the IC50 is the concentration needed to halve the response being measured. For `COc1ccc2cc(-c3cccnc3)ccc2c1Cl`, in the data set filed under Homo sapiens, the Selectivity factor was 192. Also, in [1], the IC50 was determined as 2520 nM. Moreover, the solubility in data set [2] was 7.6 µM (≈ 2.05 µg/mL).

Consider `COc1ccc2cc(-c3cccnc3)ccc2c1Br`, for which the Selectivity factor in the data set listed under Homo sapiens worked out at 136. 4480 nM corresponded to half-maximal inhibition in [1] (IC50). Moreover, the solubility in data set [2] is 39 µM (≈ 12.3 µg/mL).

`Brc1ccc2cc(-c3cccnc3)ccc2c1`: the Selectivity factor in the data set filed under Homo sapiens came out at 196. Besides, the half-inhibitory concentration (IC50) against Aromatase is more than 36 µM; in [1], 2940 nM. The solubility in [2] was 1.3 µM (≈ 0.369 µg/mL).

Turning to `Oc1ccc2cc(-c3cccnc3)ccc2c1`, the solubility in data set [2] is 230 µM (≈ 50.9 µg/mL).

For orientation: Inhibition means the percentage by which the read-out fell short of the control. `c1ccc2cc(-c3cnc[nH]3)ccc2c1`: the Inhibition in data set [3] is 41%. Besides, the Selectivity factor in the data set listed under Homo sapiens was 0.7. In addition, the values for the IC50 (in [4]; against CYP11B1) were 296 nM and 207 nM, respectively.

For `N#Cc1ccc2cc(-c3cccnc3)ccc2c1`, the Selectivity factor in the data set filed under Homo sapiens came to 238. In addition, the 50% inhibitory concentration (IC50) at Aromatase was more than 36 µM. Besides, in data set [5], the Inhibition is recorded as 73%. Also, the solubility in data set [2] was 160 µM (≈ 36.8 µg/mL).

`NC(=O)c1ccc2cc(-c3cccnc3)ccc2c1` came in with an Inhibition in data set [3] of 0%.

`c1ccc2ncc(-n3ccnc3)cc2c1` had an Inhibition in data set [3] of 17%. The Selectivity factor in the data set listed under Homo sapiens turned out to be 10. For the same compound, the half-maximal inhibitory concentration (IC50) is 604 nM in data set [4] and 6340 nM in data set [1].

In [3], `COc1ccc2cc(-c3cccnc3)ccc2c1-c1cccnc1` displayed an Inhibition of 9%.

Compound `c1cncc(-c2cc3ccccc3c3ccccc23)c1` came in with an Inhibition in data set [3] of 27%. In addition, the midpoint of inhibition in [1], the IC50, lay at 7550 nM.

In turn, `CCCOc1ccc2cc(-c3cccnc3)ccc2c1` came in with an Inhibition in data set [3] of 36%.

The compound `COC(=O)c1ccc2cc(-c3cccnc3)ccc2c1` came in with an Inhibition in [3] of 74%. Also, the Selectivity factor in the data set listed under Homo sapiens was 145. This compound showed an IC50 in [4] of 72 nM. In addition, the solubility in data set [2] is 71 µM (≈ 18.7 µg/mL).

As for `c1cncc(-c2ccc3ccccc3c2)c1`, the solubility in data set [2] was 200 µM (≈ 41.1 µg/mL).

Turning to `COc1ccc2c(Cl)c(-c3cccnc3)ccc2c1Cl`, in the data set filed under Homo sapiens, the Selectivity factor is 174. Further, in data set [5], the Inhibition turned out to be 83%. The half-inhibitory concentration (IC50) in data set [1] worked out at 4900 nM. Further, the solubility in data set [2] is 7.2 µM (≈ 2.19 µg/mL).

In turn, `c1cncc(-c2cnc3ccccc3n2)c1` showed an Inhibition in data set [3] of 13%.

Take `CCOc1ccc2cc(-c3cccnc3)ccc2c1`: in the data set listed under Homo sapiens, the Selectivity factor was found to be 451. In addition, in data set [1], the IC50 worked out at 5420 nM. For the same compound, the Inhibition result on Cytochrome P450 3A4 and on Cytochrome P450 2D6 was “Not Active” in each case.

Regarding `Cn1cncc1-c1ccc2ccccc2c1`, in [3], the Inhibition worked out at 28%.

In data set [3], `COc1ccc2cc(-n3ccnc3)ccc2c1` returned an Inhibition of 49%. Also, the Selectivity factor in the data set filed under Homo sapiens came out at 4. The IC50 worked out at 218 nM in data set [4], 849 nM in data set [1] and 218 nM in data set [6].

In turn, `COc1cc2ccccc2cc1-n1ccnc1` yielded an Inhibition in [3] of 87%. Further, in the data set filed under Homo sapiens, the Selectivity factor came out at 4. Also, the results for the IC50 in data set [4], in data set [1] and in [6] were 19 nM, 81 nM and 19.1 nM, respectively.

For the compound `COc1ccc2cc(-c3cccnc3)ccc2c1`, the Inhibition in data set [5] came out at 72%. The solubility in data set [2] is 79 µM (≈ 18.6 µg/mL).

As to `c1ccc(COc2ccc3cc(-c4cccnc4)ccc3c2)cc1`, the Inhibition in data set [3] came to 3%.

As for `CNC(=O)c1ccc2cc(-c3cccnc3)ccc2c1`, in data set [3], the Inhibition turned out to be 0%.

Take `c1ccc2cc(-n3ccnc3)ccc2c1`: the half-maximal inhibitory concentration (IC50) in data set [4] came to 39 nM; in [1], 1320 nM; in [6], 38.5 nM. Besides, in [2], the solubility is 280 µM (≈ 54.4 µg/mL).

`c1ccc2cc(-c3cnco3)ccc2c1` yielded an Inhibition in data set [3] of 11%. The Selectivity factor in the data set listed under Homo sapiens was 66. This compound returned a 50% inhibitory concentration (IC50) in data set [4] of 12 nM.

On to `COc1cc2ccccc2cc1-c1cccnc1`, for which the Inhibition in data set [3] is on record as 30%. The compound further showed a 50% inhibitory concentration (IC50) in data set [6] of more than 500 nM.

Take `N#Cc1ccc(C2CCCc3cncn32)cc1` (stereo not drawn) [FADROZOLE]: the Inhibition in [5] is recorded as 5%.

Turning to `COc1ccc2ccc(-c3cccnc3)c(Cl)c2c1`, in the data set listed under Homo sapiens, the Selectivity factor worked out at 94. Also, the figures for the IC50 (against Aromatase; in data set [1]) were more than 36 µM and 2720 nM, respectively. Also, the Inhibition in data set [5] stood at 94%. For the same compound, the solubility in data set [2] was 14 µM (≈ 3.78 µg/mL).

In data set [3], `COc1ccc2cc(-c3ccncc3)ccc2c1` showed an Inhibition of 0%.
